Rows were chosen to be rich in hits. Some 1.9% of all compounds tested hit in one or more screens of this group.
LEDGF integ inh – blockers of LEDGF/p75-dependent integrase strand transfer – biochemical, TR-FRET, high throughput, primary screen; HIV-1 integrase (with human LEDGF/p75); TR-FRET IN-LEDGF/p75 DNA integration, Eu/Cy5; inhibition, % at 3.7 µM; hit rate 0.64% among 370,000;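 active = inhibition above the screen-wide mean plus 3 SD, cut at about 13% in these data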;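 note: signal is the Cy5 over europium emission ratio at 671 and 618 nm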
Rin1 Abl inh – inhibitors of Rin1-Abl protein binding, primary screen, biochemical, TR-FRET; Tyrosine-protein kinase ABL1 (Homo sapiens) + Ras and Rab interactor 1 (Homo sapiens), …; AID 588664, 2011; inhibition, % at 7.35 µM; hit rate 0.4% among 360,000; in the data active = inhibition above about 5%, passing the limit was not always enough
UHRF1 binding – UHRF1 methylated DNA binding inhibitors, primary screen, counter-screen for MBD2 inhibitor project, biochemical, TR-FRET, human UHRF1, single concentration; E3 ubiquitin-protein ligase UHRF1 (Homo sapiens), Q96T88; inhibition, % at 4.4 µM; UHRF1 binding to methylated oligo; hit rate 0.75% among 370,000; in the data active = inhibition above about 21%;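 note: UHRF1 SRA domain binding a hemimethylated CpG hairpin DNA probe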
MBD2 inh – inhibitors of MBD2 binding to methylated DNA, primary screen, biochemical, TR-FRET, DNA-binding domain, human; Methyl-CpG-binding domain protein 2 (Homo sapiens), Q9UBB5; MBD2 binding to methylated oligonucleotide; inhibition, % at 4.4 µM; hit rate 0.31% among 370,000; AID 686964, 2013; in the data active = inhibition above about 13%
Target sequence (Q9UBB5 whole entry, looked up, the tested form may be a part): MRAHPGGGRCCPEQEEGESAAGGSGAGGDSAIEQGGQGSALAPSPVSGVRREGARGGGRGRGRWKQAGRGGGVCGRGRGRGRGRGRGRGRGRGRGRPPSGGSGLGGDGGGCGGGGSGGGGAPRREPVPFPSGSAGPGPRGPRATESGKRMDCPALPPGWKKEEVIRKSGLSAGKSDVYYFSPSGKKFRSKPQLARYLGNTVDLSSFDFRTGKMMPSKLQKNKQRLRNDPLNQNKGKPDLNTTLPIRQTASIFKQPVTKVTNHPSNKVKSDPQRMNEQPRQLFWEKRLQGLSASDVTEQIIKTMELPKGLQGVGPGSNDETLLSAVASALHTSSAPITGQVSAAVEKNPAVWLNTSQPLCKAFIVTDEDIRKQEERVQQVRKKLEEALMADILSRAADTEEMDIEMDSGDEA
TDP2 absorb – human TDP2 enzyme inhibitors, primary screen, biochemical, epi absorbance, recombinant enzyme. inhibition, % at 12.8 µM. Tyrosyl-DNA phosphodiesterase 2 (Homo sapiens), O95551. hit rate 0.34% among 370,000. T5PNP hydrolysis, p-nitrophenol absorbance 415 nm;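 active = inhibition above the mean of all tested compounds plus 3 SD, set per campaign, cut at about 25% in these data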
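Test system: Human TDP2 enzyme | Reagent: 5 mM T5PNP | Compound dosing: 12.8 µM single point, 1% DMSO | Incubation: Enzyme reaction with compound for 2 h at 37 °C | Technique: p-Nitrophenol epi absorbance | Read-out: % inhibition relative to enzyme-containing and enzyme-free wells | Benchmarks: High control without enzyme, low control DMSO plus TDP2 | Replicates: Singlicate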
Rin1-Abl confirm – Rin1-Abl binding inhibitor retest, confirmation, biochemical, TR-FRET. shares compounds with Rin1 Abl inh. purified proteins. inhibition, % at 7.35 µM. hit rate 49% among 1,300. AID 602124, 2011
GFP quench-1 – GFP fluorescence inhibitors and quenchers, artefact control for Rin1-Abl interaction inhibitor project, biochemical; shares compounds with Rin1 Abl inh; inhibitors/quenchers counterscreen; inhibition, % at 6.75 µM; hit rate 8.5% among 1,300;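 note: ABL1-eGFP fusion protein alone without its partner RIN1-SBP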
GFP quench dose – GFP fluorescence inhibitors and quenchers, dose response, artefact control for Rin1-Abl interaction inhibitor project, biochemical | shares compounds with Rin1 Abl inh | GFP fluorescence interference/quenching counterscreen | IC50, µM | 230 tested, under 10 active | AID 602182, 2012; call rule not given here;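 note: ABL1-eGFP fusion protein alone without its RIN1 binding partner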
GFP quench-2 – GFP fluorescence inhibitors and quenchers, late-stage follow-up, artefact control for Rin1-Abl interaction inhibitor project, biochemical, dose response; shares compounds with Rin1 Abl inh; GFP fluorescence quenching counterscreen; IC50, µM; 25 tested, under 10 active; AID 602397, 2012; call rule not given here
Numbers stand for hits; i = inactive; nt = no result shown. Cut-off read from the data, not from the text of the source, unless noted: active = inhibition above about 6.5%; inactive = the rest.

SMILES	LEDGF integ inh	Rin1 Abl inh	UHRF1 binding	MBD2 inh	TDP2 absorb	Rin1-Abl confirm	GFP quench-1	others
COc1ccc(-c2cc(-c3nnc(SCC(=O)Nc4ccc(OCc5ccccc5)cc4)n3N)[nH]n2)cc1	i	nt	i	i	i	nt	nt
C1CCC(c2nn3c(-c4n[nH]c5c4CCC5)nnc3s2)CC1	i	25	i	i	i	14	i
Cc1ccc(-n2c(SC/C=C/c3ccccc3)nnc2-c2ccco2)cc1	i	nt	i	i	i	nt	nt
COc1ccc(S(=O)(=O)N2CCCCCC2)cc1C(=O)Nc1ccc(C(=O)N(C)C)cc1	i	38	i	i	i	43	i	GFP quench dose=i
COc1ccc(OC)c(CCNC(=O)c2ccc(NC3=NC4CS(=O)(=O)CC4S3)cc2)c1 (configuration not stated)	i	12.2	i	i	i	12.9	i
COc1ccc(S(=O)(=O)NCCc2ccc(F)cc2)cc1	i	i	i	i	i	nt	nt
N#CCn1c2ccccc2c2nc3ccccc3nc21	i	i	i	i	i	nt	nt
CCN(CC(=O)Nc1ccc(NC(C)=O)cc1)C(=O)c1ccc(Sc2nncn2C)c([N+](=O)[O-])c1	i	9.7	i	i	i	i	i
O=C(CSc1nnc(-c2cccnc2)n1-c1ccc(Cl)cc1)c1ccc2ccccc2c1	i	nt	i	i	i	nt	nt
COC(=O)[C@H]1C[C@@]2(n3ccc4ccccc43)c3ccccc3N(S(=O)(=O)c3ccccc3)[C@H]2N1	i	nt	i	i	i	nt	nt
COc1ccccc1/C=C/C=N/n1c(-c2ccc(F)cc2)n[nH]c1=S	i	i	i	i	i	nt	nt
CC(=O)c1cccc(NC(=O)C2(C)Cc3c(-c4cccc(C(N)=O)c4)ccnc3O2)c1 (configuration not stated)	i	8.2	i	i	i	12	i
COc1ccc(CNS(=O)(=O)CC2NCc3cc(OC)ccc32)cc1 (configuration not stated)	i	nt	i	i	i	nt	nt
O=c1cc(CO)oc(CN2CCN(c3ccccc3)CC2)c1O	i	i	i	i	i	nt	nt
CC[C@]12c3[nH]c4ccc(OC)cc4c3CCN1C(=O)C(CC(=O)NCCc1ccccn1)C[C@@H]2C(=O)N1CCN(C(=O)c2ccco2)CC1 (some centres not stated)	i	16.0	i	i	i	i	i
O=C1C=C(c2ccc(-c3ccccc3)cc2)C[C@@H](c2ccc(F)cc2)C1	i	i	i	i	i	nt	nt
O=c1c2ccccc2n(Cc2ccccc2)n1[C@@H](Cc1ccccc1)Cn1cc(C2CCCC2)nn1	i	nt	i	i	i	nt	nt
COc1ccccc1OCCCn1c(=O)oc2ccc(C)cc21	i	i	i	i	i	nt	nt
Cc1cc(C)c(S(=O)(=O)NCCSCc2ccco2)c(C)c1	i	8.5	i	i	i	i	i
O=C(O)Cc1c[nH]c2ccccc12	i	i	i	i	i	nt	nt
Cc1cc(OCC(=O)Nc2nnc(C3CC3)s2)ccc1C(C)C	i	i	i	i	i	nt	nt
Cc1c(C(=O)N2CCCCCC2)oc2ccccc12	i	6.6	i	i	i	i	i
COc1ccc(CNC(=O)COC(=O)CCCOc2ccc(Cl)cc2Cl)cc1OC	i	10.2	i	i	i	i	i
CCOC(=O)N1CCN(C(=O)Nc2ccc(NC(=O)N3CCN(C(=O)OCC)CC3)cc2)CC1	i	33.3	i	i	i	38.4	i	GFP quench dose=i;GFP quench-2=i
COc1cccc(CNC(=O)c2ccc(NC3=NC4CS(=O)(=O)CC4S3)cc2)c1 (configuration not stated)	i	i	i	i	i	nt	nt
SMILES	LEDGF integ inh	Rin1 Abl inh	UHRF1 binding	MBD2 inh	TDP2 absorb	Rin1-Abl confirm	GFP quench-1	others
O=C(NCCOc1nc(N2CCOCC2)nc(N2CCOCC2)n1)Nc1ccccc1	i	6.9	i	i	i	i	i
CCC[C@@H]1CCCO[C@@](C(=O)NCc2ccccn2)(C(F)(F)F)C1	i	i	i	i	i	nt	nt
CCOC(=O)Nc1nnc(Cc2ccc(Cl)c(Cl)c2)s1	i	9.3	i	i	i	i	i
O=C(CN1CCN(CC(=O)Nc2ccc(F)cc2)CC1)NCC1(N2CCOCC2)CCCCC1	i	i	i	i	i	nt	nt
CN(C)S(=O)(=O)c1ccc(NC(=O)COc2ncnc3c2cnn3-c2ccccc2)cc1	i	6.8	i	i	i	i	i
CCn1c(N2CCN(CC(=O)c3c(C)n(C)c4ccccc34)CC2)nc2c1c(=O)[nH]c(=O)n2C	i	6.4	i	i	i	i	i
O=C(Nc1ccn(C2CCC(CO)O2)c(=O)n1)c1ccccc1 (configuration not stated)	i	65.0	i	i	i	55.6	i
CC1=NN(c2ccc(C(=O)O)cc2)C(=O)/C1=C\c1ccc(OC(=O)c2cccs2)cc1	i	11	i	i	i	i	i
CCCn1nc(C(=O)N(C)CC(=O)Nc2ccc(OCC)c(OCC)c2)c2ccccc2c1=O	i	21	i	i	i	34	i	GFP quench dose=i
Cc1ccc(C)c(NC(=O)CCc2c(C)nn(-c3ccc(N4CCCCC4)nn3)c2C)c1	i	12.0	i	i	i	i	i
Cc1ncc(CN2CCCC(C(=O)Nc3ccc(-c4ccco4)cc3)C2)cn1 (configuration not stated)	i	15.5	i	i	i	10.2	i
CN(C)C=Nc1nc2c(Br)ccc(Br)c2cc1C(=O)NCC(C)(C)C	i	nt	i	i	i	nt	nt
CCOC(=O)[C@@]12CCC3=C1N(CCC3)C(=O)[C@H](CC(=O)N1CCCC1)C2	i	nt	i	i	i	nt	nt
Cc1ccc(C)c(SCC(=O)OCC(=O)Nc2ncc(C(F)(F)F)cc2Cl)c1	i	9.1	i	i	i	i	i
CC1=NN(c2ccccc2)C(=O)/C1=C/c1ccc(Cl)cc1	i	12	i	i	71	i	i
COc1ccc(/C=N/N2C(=O)CN(C(=O)c3ccccc3)C2c2ccc(OC)cc2)cc1 (configuration not stated)	i	5.8	i	i	i	i	i

Screening data from PubChem BioAssay.
